Results pooled from the literature.
Compare with care: the assays were run in different laboratories.
ADRA2B: Alpha-2B adrenergic receptor (ADRA2B, Homo sapiens, UniProt P18089)
SIGMAR1: Sigma non-opioid intracellular receptor 1 (SIGMAR1, Cavia porcellus, UniProt Q60492)
ADRA1D: Alpha-1D adrenergic receptor (ADRA1D, Homo sapiens, UniProt P25100)
TMEM97: Sigma intracellular receptor 2 (TMEM97, Homo sapiens, UniProt Q5BJF2)
Prostate-specific antigen: Prostate-specific antigen (Homo sapiens, UniProt P07288)
lecB: Fucose-binding lectin PA-IIL (lecB, Pseudomonas aeruginosa, UniProt Q9HYN5)
CASP7: Caspase-7 (CASP7, Homo sapiens, UniProt P55210)

For `CN(Cc1ccc(NC(=O)C2=Cc3cc(-c4ccc(OCCCCCF)cc4)ccc3CCC2)cc1)C1CCOCC1`, the Ki was 6.81 µM (ADRA2B; ligand displacement, radioligand).
With `O[C@@H]1[C@H](O)[C@@H]2C[C@@H]2[C@H]1n1cnc2c(NCc3cccc(Cl)c3)nc(C#Cc3ccccc3)nc21` the Ki was 7.66 µM (SIGMAR1; ligand displacement, radioligand).
`O=C1c2ccccc2CCN1CCCCN1CCN(c2cccc(Cl)c2Cl)CC1` gave a Ki of 0.0784 µM (ADRA1D; ligand displacement, radioligand).
For `CCCn1nc(C(=O)N2CCCCC2)c2c1CCC(N1CCC(c3ccncc3)CC1)C2` (stereo not shown), the Ki was 0.016 µM (TMEM97; ligand displacement, radioligand).
`C#CCNCCCN1CCN(CCCNC(=O)c2ccc(C(=O)c3ccc([N+](=O)[O-])cc3)cc2)CC1` has a Ki of 0.0601 µM (TMEM97; ligand displacement, radioligand; cell membranes).
`COc1ccc2c(c1)C(=O)N(CCN1CCN(c3ccccc3OC)CC1)C2` gave a Ki of 0.0124 µM (ADRA1D; ligand displacement, radioligand).
`CCCC[C@H](NC(=O)[C@H](CCCCN)NC(=O)[C@H](CO)NC(=O)[C@H](CO)NC(=O)OCc1ccccc1)C(=O)N[C@@H](Cc1ccccc1)B(O)O` has a Ki of 0.165 µM (Prostate-specific antigen; enzyme activity, inhibitor, fluorescence; pH 7.8).
The Ki of `CCCCN1CCC(COC(=O)c2ccc(N)c(OCF)c2)CC1` is reported as > 10 µM (ADRA1D; cell-free assay, radioligand).
For `CCCn1nc(C(=O)N2CCCCC2)c2c1CCC(Nc1ccc(Oc3ccccc3)cc1)C2` (stereo not shown), the Ki was 0.31 µM (TMEM97; ligand displacement, radioligand).
`CCCC[C@H](NC(=O)[C@H](CCC(N)=O)NC(=O)[C@H](CO)NC(=O)[C@H](Cc1ccccc1)NC(=O)CCCCCNC(=O)c1ccc(I)cc1)C(=O)N[C@@H](CCCBr)B(O)O` gave a Ki of 0.0644 µM (Prostate-specific antigen; enzyme activity, inhibitor, fluorescence; pH 7.8).
The Ki of `CNc1nc(C#Cc2ccc(Cl)s2)nc2c1ncn2[C@H]1[C@H](O)[C@H](O)[C@]2(C(=O)OC)C[C@H]12` is reported as 8.73 µM (SIGMAR1; ligand displacement, radioligand).
For `CCCC[C@H](NC(=O)[C@H](CCC(N)=O)NC(=O)[C@H](CO)NC(=O)[C@H](Cc1ccccc1)NC(=O)CCCCCN)C(=O)N[C@@H](CCCBr)B(O)O`, the Ki was 0.0723 µM (Prostate-specific antigen; enzyme activity, inhibitor, fluorescence; pH 7.8).
With `C[C@@H]1O[C@H](CNS(=O)(=O)c2ccc(CCn3cc(CN4CCN(c5cc6c(cc5F)c(=O)c(C(=O)O)cn6C5CC5)CC4)nn3)s2)[C@@H](O)[C@H](O)[C@@H]1O` the Ki was 0.82 µM (lecB; ligand displacement, FP).
The Ki of `OCCCN1CC[C@@H]2C[C@H]1c1cc(-c3ccc(C(F)(F)F)cc3)ccc12` is reported as 0.017 µM (TMEM97; ligand displacement, radioligand).
With `O=c1c(O)c(-c2cc(O)c(O)c(O)c2)oc2cc(O)cc(O)c12` the Ki was 65.9 µM (CASP7; enzyme activity, inhibitor, fluorescence).
For `CN(Cc1ccc(NC(=O)C2=Cc3cc(-c4ccc(OCCCF)cc4)ccc3CCC2)cc1)C1CCOCC1`, the Ki was 1.2 µM (ADRA2B; ligand displacement, radioligand).
With `O=C(NCCN1CCCCC1)c1ccc(OCCF)c(Br)c1` the Ki was 0.0361 µM (SIGMAR1; ligand displacement, radioligand; cell membranes).
`CCCNc1nc2ccccc2n1Cc1ccc(Cl)cc1` gave a Ki of 0.677 µM (ADRA2B; ligand displacement, radioligand).
With `O=C(NCCN1CCCCC1)c1ccc(O)c(Br)c1` the Ki was > 10 µM (SIGMAR1; ligand displacement, radioligand; cell membranes).
`C[C@@H]1O[C@H](CNS(=O)(=O)c2ccc(CCN=[N+]=[N-])s2)[C@@H](O)[C@H](O)[C@@H]1O` gave a Ki of 1.52 µM (lecB; ligand displacement, FP).
`O=C(CN(CCCCI)CCCN1CCN(C2CCCCC2)CC1)Nc1ccc(C(=O)c2ccccc2)cc1` gave a Ki of 0.045 µM (TMEM97; ligand displacement, radioligand; cell membranes).
For `Cc1cc(Oc2nccc3ccsc23)ccc1-c1c(C)c(=O)[nH]c(=O)n1C`, the Ki was 4.6 µM (Muscarinic acetylcholine receptor M3 (CHRM3, Homo sapiens, UniProt P20309); ligand displacement, radioligand).
For `CCCC[C@H](NC(=O)[C@H](CCC(N)=O)NC(=O)[C@H](CO)NC(=O)[C@H](CO)NC(=O)CCCCCN)C(=O)N[C@@H](CC(C)C)B(O)O`, the Ki was 0.0431 µM (Prostate-specific antigen; enzyme activity, inhibitor, fluorescence; pH 7.8).
`O=c1c(O)c(-c2ccc(O)c(O)c2)oc2cc(O)cc(O)c12` has a Ki of > 300 µM (CASP7; enzyme activity, inhibitor, fluorescence).
For `O=C(c1ccccc1)c1ccc(CNCCCN2C(=O)c3ccccc3C2=O)cc1`, the Ki was > 10 µM (TMEM97; ligand displacement, radioligand; cell membranes).
For `O=C(NCCN1CCCCC1)c1cc(Br)ccc1O`, the Ki was > 10 µM (SIGMAR1; ligand displacement, radioligand; cell membranes).
`O=C(CCCCC1SC[C@@H]2NC(=O)N[C@H]12)NCCCN(CCCN1CCN(C2CCCCC2)CC1)CC(=O)Nc1ccc(C(=O)c2ccccc2)cc1` (stereo in doubt) has a Ki of 0.087 µM (TMEM97; ligand displacement, radioligand; cell membranes).
With `CCCC[C@H](NC(=O)[C@H](CCC(N)=O)NC(=O)[C@H](CO)NC(=O)C[C@@H](Cc1ccc2ccccc2c1)NC(=O)CCCCCN)C(=O)N[C@@H](CCCBr)B(O)O` the Ki was 0.102 µM (Prostate-specific antigen; enzyme activity, inhibitor, fluorescence; pH 7.8).
For `O=C1c2ccccc2CCN1CCCCN1CCN(c2ccccn2)CC1`, the Ki was 0.467 µM (ADRA1D; ligand displacement, radioligand).
With `O=C(c1ccc(CNCCCN2CCN(C3CCCCC3)CC2)cc1)c1ccc([N+](=O)[O-])cc1` the Ki was 0.033 µM (TMEM97; ligand displacement, radioligand; cell membranes).
With `CCCC[C@H](NC(=O)[C@H](CCC(N)=O)NC(=O)[C@H](CO)NC(=O)CCCCCN)C(=O)N[C@@H](CCCBr)B(O)O` the Ki was 0.302 µM (Prostate-specific antigen; enzyme activity, inhibitor, fluorescence; pH 7.8).
